Source: PubChem
The list is not random: actives were taken first. Their share in the collection is about 8.2%.
M1 antag = antagonists of rat M1 muscarinic receptor. actives 3.4% (n = 64,000). CHO-M1 cells, Fluo-4 calcium, ACh EC80 antagonist mode; stronger effect = lower value. B-score at 10 µM;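 active means calcium fluorescence response, raw or row-and-column corrected B-score, differing from the plate sample mean either way at a set confidence level, mostly lower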
Target sequence (P08482 whole entry, looked up): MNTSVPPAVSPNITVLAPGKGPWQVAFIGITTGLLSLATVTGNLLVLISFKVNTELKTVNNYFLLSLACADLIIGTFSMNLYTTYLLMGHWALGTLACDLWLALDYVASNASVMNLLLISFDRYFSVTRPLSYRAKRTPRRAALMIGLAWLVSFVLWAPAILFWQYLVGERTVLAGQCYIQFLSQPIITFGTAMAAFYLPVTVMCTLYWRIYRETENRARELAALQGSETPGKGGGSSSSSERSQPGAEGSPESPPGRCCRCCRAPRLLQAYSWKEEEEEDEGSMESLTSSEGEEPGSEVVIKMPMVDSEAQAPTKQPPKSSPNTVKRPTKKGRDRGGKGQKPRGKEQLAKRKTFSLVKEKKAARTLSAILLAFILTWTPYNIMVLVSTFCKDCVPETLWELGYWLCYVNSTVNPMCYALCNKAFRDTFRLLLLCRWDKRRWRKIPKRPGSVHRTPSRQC
M1 ag = M1 muscarinic receptor agonism. CHO-M1 cells, Fluo-4 calcium fluorescence, agonist mode; stronger effect = higher value. B-score at 10 µM. actives 3% (n = 64,000). AID 626;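 active means fluorescence rise, raw or as B-score row- and column-corrected plate score, outside the 99.7% band of its plate's samples, either direction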
HePTP inh = human HePTP phosphatase inhibition; AID 521; actives 0.64% (n = 110,000); recombinant HePTP phosphatase activity, OD absorbance; inhibition, % at 20 µM; P35236; in the data active means inhibition above about 50%;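 further: plate controls were vehicle for no effect and reference inhibitor for full effect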
SF1 activator = SF-1 (human) activation | Q13285 | CHO-K1 Gal4-SF-1 LBD luciferase reporter; % increase over DMSO SF-1-specific signal | activation, % at 10 µM | actives 1.9% (n = 65,000) | AID 522;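 active means activation above the mean activation of all tested compounds plus 3 SD, cut at about 50% in these data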
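Assay system – CHO-K1 cells with Gal4–hSF-1 LBD chimera plus Gal4-driven luciferase · Quantity – 4,000 cells per well · Times – compound added 1 h post-seeding, 20 h exposure at 37 °C, 5% CO2 · Measured by – luciferase light emission · Benchmarks – DMSO and mock-transfected background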
D1 allo mod = allosterically modulates the human D1 dopamine receptor | B-score at 10 µM | AID 641 | actives 5.9% (n = 58,000) | HEK293 D1, CRE-luciferase, dopamine EC30 potentiation; actives deviate in either direction | P21728;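 active means luminescence count or its row- and column-corrected plate score outside the 99.7% band of the plate's sample wells, on either side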
RORa activator = activates the human nuclear receptor RORA; P35398; CHO-K1 Gal4-RORA LBD luciferase reporter, luminescence; percent increase over mock-subtracted basal signal; activation, % at 10 µM; actives 1.5% (n = 65,000);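 active means activation above the mean of all tested compounds plus 3 SD, cut at about 49% in these data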;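 further: 0% = DMSO-treated RORA cells and 100% = added signal equal to DMSO minus mock-transfected cells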
D1 PAM confirm = confirmation of human D1 dopamine receptor allosteric modulators. actives 88% (n = 2,200). HEK293 D1 CRE-luciferase, dopamine EC30 potentiation; stronger effect = higher value. luminescence at 10 µM. AID 642. shares compounds with D1 allo mod;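 active means luminescence in either of two replicates above the same-plate mean plus 3 SD of the low-dose dopamine control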
D1 ag no DA = secondary test of D1 modulators: activity without dopamine. shares compounds with D1 allo mod. HEK293 D1 CRE-luciferase, luminescence, no dopamine; stronger effect = higher value. luminescence at 10 µM. actives 0.8% (n = 1,900); in the data active means luminescence above about 3900
Isoprot counter = alters isoproterenol CRE-luciferase response in HEK293 cells; HEK293 D1 CRE-luciferase, isoproterenol EC30 counter-screen; actives 63% (n = 2,200); calls only at 10 µM; AID 647; shares compounds with D1 allo mod;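 active means luminescence in either replicate above plate mean of wells with a partly effective reference agonist dose plus 3 SD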;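 further: isoproterenol raises cAMP through native beta-adrenoceptor Gs so signal bypasses D1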
Numbers without * were called inactive; i = inactive; nt = no result shown; + = active, no number.

SMILES	M1 antag	M1 ag	HePTP inh	SF1 activator	D1 allo mod	RORa activator	D1 PAM confirm	D1 ag no DA	Isoprot counter
CCOc1ccc(C(=O)N2CCc3cc(OC)c(OC)cc3C2)cc1OCC	-0.567	-0.175	7.8	-4.1	4.62*	8.0	15188*	1788	+
CS(=O)(=O)NCCCCNc1ccc(C(F)(F)F)cc1[N+](=O)[O-]	nt	nt	-2.5	nt	nt	nt	nt	nt	nt
Cc1cc(C)n2nc(SC(C)C(=O)NCc3ccco3)nc2n1 (stereo not drawn)	0.388	-0.0925	5.2	-5.4	7.1*	-9.7	6820	1844	i
CC(=O)Nc1ccc(C(=O)NC2=NCCS2)cc1	nt	nt	4.2	nt	nt	nt	nt	nt	nt
COc1cccc(/C=N/NC(=O)CC#N)c1	nt	nt	8.4	nt	nt	nt	nt	nt	nt
COc1ccc(-c2cc(C(=O)NCc3cccnc3)no2)cc1OC	0.243	0.47	-2.6	29.4	4.22*	7.6	9080*	nt	i
O=C(NCc1ccc2c(c1)OCO2)c1cccc2c1C(=O)N(C1CCCCC1)C2	0.157	0.565	1.2	-0.8	5.99*	-10.7	10552*	1592	+
COc1ccccc1NC(=O)c1sc2nc(-c3ccco3)ccc2c1N	1.58	11.2	5.0	23.6	0.283	-10.8	nt	nt	nt
COc1ccc(OC)c(C(=O)CSc2nc3cccnc3n2C)c1	nt	nt	-4.6	-12.3	nt	11.8	nt	nt	nt
COc1ccc(-n2c(SCC(=O)Nc3ccc(C(=O)O)cc3)nnc2-c2cccs2)cc1	-0.0443	-0.0884	1.1	-1.1	0.521	12.8	nt	nt	nt
N#Cc1nc(-c2ccco2)oc1NCCc1ccccc1	-0.902	-0.0489	2.5	-7.3	5.51*	32.5	13580*	1764	+
Cc1cc(C)c2nc3s/c(=C\c4cc5c(cc4[N+](=O)[O-])OCO5)c(=O)n3c2c1	nt	nt	7.9	nt	nt	nt	nt	nt	nt
O=C1/C(=C/c2ccc(I)o2)SC(=S)N1Cc1ccccc1	nt	nt	18.9	nt	nt	nt	nt	nt	nt
CC(C)n1c(SCC(=O)N2CCCC2)nc2c1c(=O)n(C)c(=O)n2C	0.422	0.508	1.6	-2.9	6.41*	11.4	13032*	1508	i
COC(=O)c1ccccc1NC(=O)COc1ccccc1	-0.37	-0.0601	-9.5	4.1	5.83*	-22.5	14156*	1628	+
CCCn1c(=O)c(C(=O)NCc2cccnc2)c(O)c2ccccc21	0.143	1.78	2.9	7.2	8.41*	-6.3	15012*	1692	+
COc1ccc(S(=O)(=O)N(CC(=O)N2CCCC2)c2ccc(C)cc2)cc1OC	nt	nt	-0.8	nt	nt	nt	nt	nt	nt
N#Cc1nc(-c2cccs2)oc1NCc1ccc2c(c1)OCO2	-0.444	-0.71	6.4	-4.3	16.5*	-17.5	19192*	1548	+
CCCCCn1c(N2CCC(Cc3ccccc3)CC2)nc2c1c(=O)[nH]c(=O)n2C	-1.08	0.958	0.5	-25.9	-0.894	22.0	nt	nt	nt
CCOC(=O)c1sc(=S)n(CC)c1N	0.0286	-0.858	4.2	-9.7	5.12*	-8.6	10812*	1584	i
CCOC(=O)c1cc2c(C(F)(F)F)cc(-c3cccnc3)nc2o1	0.414	-0.161	7.4	2.4	5.3*	-15.1	6932*	1600	+
N#Cc1nc(N2CCCC2)nc(N2CCCC2)n1	0.0259	-1.18	3.3	4.8	5.65*	0.0	16648*	1396	+
O=C(N/N=C/c1ccncc1)c1ccco1	nt	nt	6.1	nt	nt	nt	nt	nt	nt
CCCN1Cc2cccc(C(=O)NCc3ccc4c(c3)OCO4)c2C1=O	0.714	-0.624	-3.3	5.0	11.5*	4.0	15396*	1860	+
Cc1cc(C)nc(NC(=O)c2cc(-c3ccc(C)s3)nc3ccccc23)c1	nt	nt	14.4	nt	nt	nt	nt	nt	nt
SMILES	M1 antag	M1 ag	HePTP inh	SF1 activator	D1 allo mod	RORa activator	D1 PAM confirm	D1 ag no DA	Isoprot counter
O=S(=O)(c1ccccc1)c1nc(-c2ccccc2)oc1NCc1cccnc1	-0.00655	-0.413	11.1	-11.9	2.01	4.4	nt	nt	nt
CCC(=O)Nc1cccc(NC(=O)c2cc3ccccc3o2)c1	0.0635	1.15	-5.1	24.6	5.05*	58.1*	3904*	1572	i
COc1ccc(OCc2nnc3n2N=C(c2ccc(OC)cc2)CS3)cc1	0.0818	1.34	5.2	-6.4	9.69*	10.5	13236*	nt	+
Cn1c(N2CCCC2)nc2c1c(=O)n(Cc1ccc(Cl)cc1)c(=O)n2C	0.778	1.09	2.8	0.8	8.97*	-6.2	17964*	1940	+
Cc1ccc(N2C(=O)NC(=O)/C(=C/c3ccc(C)c([N+](=O)[O-])c3)C2=O)cc1	nt	nt	-1.7	nt	nt	nt	nt	nt	nt
Cc1cc(C(=O)Nc2nnc(C3CCCCC3)s2)cs1	0.75	-0.551	5.2	43.4	-0.207	8.4	nt	nt	nt
O=C(CCNS(=O)(=O)c1cccc2nsnc12)Nc1ccc2c(c1)OCCO2	-0.143	-0.00289	6.8	-15.6	-0.621	-30.9	nt	nt	nt
Cc1c(NC(=O)CC(O)(C(F)(F)F)C(F)(F)F)c(=O)n(-c2ccccc2)n1C	-0.00396	-0.308	-0.1	-8.3	0.633	-8.0	nt	nt	nt
CCC1CCc2c(sc3ncnc(N4CCOCC4)c23)C1 (stereo not drawn)	-0.233	0.96	6.0	-9.4	17.1*	2.8	15132*	1584	+
Cc1cc(C)c(C#N)c(SCC(=O)OC2CCCCC2)n1	-1.73	0.0261	5.4	-9.7	1.02	8.1	nt	nt	nt
N#Cc1nc(-c2ccccc2F)oc1NCc1ccccc1	-0.411	0.616	3.7	18.4	7.87*	3.0	14936*	1516	+
Cc1ccc(CN(C)CCc2ccccn2)cc1	-1.22	-0.178	8.7	2.3	-0.0778	4.3	nt	nt	nt
Cc1sc(Nc2cccc(O)c2)nc1-c1ccccc1	nt	nt	-5.3	nt	nt	nt	nt	nt	nt
CC1(C)CC(=O)C2=C(C1)OC(N)=C(C#N)C2c1cccc(OC(=O)c2ccco2)c1 (stereo not drawn)	0.515	-0.0662	0.9	0.3	6.28*	-20.9	5824*	1580	i
CCCCOc1nc(N)nc(-c2ccccc2)n1	0.15	0.976	4.1	4.5	14.5*	-21.1	19712*	1784	+
O=C(Nc1ccc(Oc2ccc(NC(=O)c3ccco3)cc2)cc1)c1ccco1	nt	nt	6.4	nt	nt	nt	nt	nt	nt
Cc1cc(=O)oc2cc(OCC(=O)NCCc3nc4ccccc4[nH]3)ccc12	-0.0595	-0.0404	7.0	6.5	3.22*	-0.7	6860*	1464	i
